Rows were chosen to be rich in hits. Some 1.6% of all compounds tested hit in one or more screens of this group.
MLLE-PAM2 inh: inhibitors of microRNA-mediated deadenylation, human PABP1 MLLE binding; GST-MLLE / FITC-PAM2 fluorescence polarization; P11940; 360,000 compounds, 0.36% hits; inhibition, % at 20 µM; in the data active = inhibition above about 35%, passing the limit was not always enough;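 note: plate controls were DMSO wells with GST-MLLE for no effect and wells lacking GST-MLLE protein for full effect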
Target sequence (P11940 whole entry, looked up): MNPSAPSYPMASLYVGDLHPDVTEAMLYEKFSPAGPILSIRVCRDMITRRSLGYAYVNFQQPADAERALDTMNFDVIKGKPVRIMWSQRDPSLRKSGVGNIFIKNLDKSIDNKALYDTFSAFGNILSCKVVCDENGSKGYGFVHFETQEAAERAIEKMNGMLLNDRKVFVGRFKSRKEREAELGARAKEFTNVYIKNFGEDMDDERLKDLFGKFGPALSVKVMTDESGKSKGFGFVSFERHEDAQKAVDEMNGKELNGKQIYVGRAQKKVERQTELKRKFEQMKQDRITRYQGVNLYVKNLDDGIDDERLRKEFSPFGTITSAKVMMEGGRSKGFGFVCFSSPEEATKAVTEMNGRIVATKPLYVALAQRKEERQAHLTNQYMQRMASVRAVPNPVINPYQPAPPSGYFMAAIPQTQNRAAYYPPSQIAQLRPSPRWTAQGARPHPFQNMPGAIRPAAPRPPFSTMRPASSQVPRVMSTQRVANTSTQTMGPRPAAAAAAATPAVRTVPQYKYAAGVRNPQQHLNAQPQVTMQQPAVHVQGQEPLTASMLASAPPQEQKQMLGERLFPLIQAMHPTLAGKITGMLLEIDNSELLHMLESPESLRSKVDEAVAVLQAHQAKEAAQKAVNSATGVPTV
PABP FP inh: PABP-poly(A) binding inhibition | P11940 | PABP-poly(A) RNA binding, fluorescence polarization | calls only at 35 µM | 290,000 compounds, 1% hits | AID 2014;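 note: calls also rest on retests at 20 µM and on dose response follow-up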
TCR-CD3 inh: human TCR-CD3 binding inhibition; TAMRA-labeled TCR probe fluorescence, biochemical; inhibition, % at 9.4 µM; 360,000 compounds, 0.37% hits; AID 651800; in the data active = inhibition above about 19%;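 note: recombinant mutant TCR 2C K166C tagged with TAMRA read by polarization; 0% = receptor in buffer alone and 100% = receptor with positive control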
RBBP9 inhibitor: blocks human serine hydrolase RBBP9 | O75884 | recombinant RBBP9, FP-Rh probe fluorescence polarization | inhibition, % at 7.94 µM | 220,000 compounds, 0.2% hits | AID 1515;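 active = inhibition above the campaign mean of all tested compounds plus 3 SD, cut at about 14% in these data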;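 note: plate controls were DMSO wells with RBBP9 for no effect and wells lacking RBBP9 protein for full effect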
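Assay system: recombinant human RBBP9; Reagent: Serine-hydrolase probe FP-Rh, 375 nM pre-mixing; Doses: 7.94 µM single dose, 0.794% DMSO; Incubation: 30 min then 45 min, 25 °C; Detection: fluorescence polarization (mP), excitation 525 nm, emission 598 nm; Evaluation: percent inhibition from mP, scaled between DMSO and no-protein wells.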
eIF4H inh: inhibitors of RNA binding by human eIF4H. 290,000 compounds, 0.94% hits. Q15056. AID 2012. inhibition, % at 35 µM. eIF4H fluorescence polarization binding assay;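 note: calls also rest on retests at 20 µM and on dose response follow-up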
An asterisk follows results filed as active; i = inactive; ? = inconclusive; nt = not tested or not shown; + = active, no number; ! = not confirmed by another sample. Unless noted, the rule behind the calls is not given here.

SMILES	MLLE-PAM2 inh	PABP FP inh	TCR-CD3 inh	RBBP9 inhibitor	eIF4H inh
CCOc1cc(/C=C2\C(=N)N3N=C(C)SC3=NC2=O)ccc1OCCOc1cccc(OC)c1	5	i	5	nt	-3
COc1ccc(C)cc1NC(=O)CCCNC(=O)Cn1cnc2sc(C)c(C)c2c1=O	-2	i	-8	nt	0
N#CC1=C(N)OC2=C(CC/C2=C\c2ccccc2Cl)C1c1ccccc1Cl (stereo not given)	102	+	7	-6	59
COc1cccc(C(=O)C(=O)N2CCN(C(=O)OCc3ccccc3)CC2)c1	nt	nt	3	nt	nt
Cc1ccc(C)c(NC(=O)CCC(=O)N/N=C/c2cc([N+](=O)[O-])ccc2O)c1	-1	i	15	5	14
CC(C)(C)OC(=O)N1CCCC1C(=O)NCCc1ccccc1 (stereo not given)	-152	+	6	-6	6
CCCn1c(C)cc(C(=O)CN2C(=O)c3cccc(N)c3C2=O)c1C	12	+	0	-5	85*
CCc1cccc(CC)c1NC(=O)CSc1nnc(CCC(=O)O)c(=O)[nH]1	39*	i	0	-10	-10
Cc1ccc(NC(=O)c2cc3ccccc3oc2=O)cc1S(=O)(=O)N(C)C	5	+	nt	-3	0
O=[N+]([O-])c1cc(Br)c(Nc2ccccc2)c([N+](=O)[O-])c1	10	i	-1	nt	12
O=C(COc1ncnc2ccccc12)N1CCOCC1	-5	i	0	2	8
Cc1cccc(NC(=O)CNC(=O)[C@@H](Cc2ccccc2)NC(=O)[C@H]2O[C@@H](n3ccc(=O)[nH]c3=O)[C@H](O)[C@@H]2O)c1C	nt	nt	-1	nt	nt
C=C1[C@@H](CCO)N(S(=O)C(C)(C)C)C[C@@H]1C (stereo not given in full)	nt	nt	-1	nt	nt
Nc1n[nH]c2cc(=O)n(-c3ccc(Cl)cc3)nc12	13	+	5	-8	99*
COc1ccc(C(=O)c2[nH]c(N)c(C(=O)NCCc3c[nH]c4ccccc34)c2-c2c(F)cccc2Cl)cc1	nt	nt	-7	nt	nt
CCOC(=O)c1ccccc1NC(=O)N1CCn2c(C)ccc2C1CC (stereo not given)	5	+	10	-11	?
Oc1ccc(NC(=S)Nc2ccc(F)cc2)cc1	14	i	8	nt	-7
COc1ccccc1CCn1cnc(-c2ccc(F)cc2)c1CC(C)C	nt	nt	-4	nt	nt
COc1ccccc1NC(=S)NC(=O)C1CC1	20	i	6	-9	-5
O=C1CN(C(=O)/C=C/c2ccco2)c2ccccc2N1	-16	i	9	2	71*
Cc1ccc(NC(=O)c2cc(N3C(=O)C=CC3=O)ccc2Cl)cc1C	24	+	3	-7	?
S=C(SCc1cc(Cl)cc2c1OCOC2)N1CCSCC1	nt	nt	-10	nt	nt
N#Cc1c(NC(=O)C2CC(c3ccccc3O)=NO2)sc2c1CCC2 (stereo not given)	40*	i	4	-5	-4
COc1ccc(C(C(=O)NCc2ccccc2)n2c(=O)c(-c3cc4ccccc4[nH]3)nc3ccccc32)cc1 (stereo not given)	nt	nt	3	nt	nt
CCN(CC)c1ccc(C=C(c2nnnn2-c2ccc(C)cc2)c2nnnn2-c2ccc(C)cc2)cc1	-71	i	10	-4	53*
SMILES	MLLE-PAM2 inh	PABP FP inh	TCR-CD3 inh	RBBP9 inhibitor	eIF4H inh
CCC(=O)NCc1nc2ccccc2n1Cc1ccccc1F	-4	i	2	-11	-5
CCn1c(SCc2ccccc2Cl)nc2nc3c(cc2c1=O)CCCC3	-9	+	3	-6	+
CC(C)C(NC(=O)c1cccs1)C(=O)NC1=NCCS1 (stereo not given)	42*	i	3	-6	3
CC(C)N(C(=O)Nc1ccc2nsnc2c1)C(C)C	nt	+	5	2	101*
O=C1Nc2ccccc2/C1=C/c1ccc([N+](=O)[O-])cc1	14	i	4	nt	2
CC(/C=N/n1c(-c2cccnc2)n[nH]c1=S)=C\c1ccco1	2	+	5	-5	76*
COc1ccc(CN2C[C@H](COCc3ccccc3)Oc3cccc(N4CCCC4)c3S2(=O)=O)cc1	nt	nt	0	nt	nt
CC(=C\c1ccco1)/C=C1/SC(=S)N(CC(=O)O)C1=O	3	+	6	-1	87*
Cc1ccccc1Cn1c(C)cc(C)c(C#N)c1=O	-3	+	-2	-10	+
O=C(O)CC/C(=C\c1cc([N+](=O)[O-])ccc1Cl)c1nc2ccccc2s1	1	i	7	-3	-3
Oc1ccccc1-c1nc(N2CCCC2)c2ccccc2n1	-9	i	8	-11	8
Cn1ccc(CC(=O)N2CCC(N3CCC(C(=O)N4CCCC4)CC3)CC2)c1	-12	+	-5	2	52*
O=C1OC2(CCCC2)OC(=O)C1=Cc1c[nH]c2ccccc12	-15	+	7	-8	?
O=C(O)c1cccc(N2C(=O)c3cc([N+](=O)[O-])cc4cc([N+](=O)[O-])cc(c34)C2=O)c1	-2	+	2	nt	68*
NS(=O)(=O)c1ccc(CCNC(=O)C(=O)c2cn(CC(=O)N3CCCC3)c3ccccc23)cc1	5	i	-7	nt	-4
COc1cc(/C=C2\CC/C(=C\c3cc(OC)c(OC)c(OC)c3)C2=O)cc(OC)c1OC	-61	i	5	8	-6
COc1cc(NC(C)C(=O)N2CC(C)OC(C)C2)cc(OC)c1 (stereo not given)	2	+	1	2	?
N#C/C(C(=O)NCc1ccco1)=C1/SC(Cc2ccc(F)cc2)C(=O)N1c1ccccc1 (stereo not given)	9	i	-9	-3	-5
O=C(NCc1ccco1)c1c2c(nc3ccccc13)CCC2	6	+	6	-5	89*
Cc1ccccc1-n1c(N)cc(=O)[nH]c1=S	27	i	-3	1	-1
Cc1ccc(-c2[nH]nc3c2C(C)C(C#N)=C(N)O3)cc1 (stereo not given)	3	i	-2	-5	9.9*
Cc1nonc1NC(=O)CSc1nc(C2CCCCC2)nc2ccccc12	31	i	-5	0	-3
COc1ccc(NC(=O)NNC(=O)CCc2ccc(O)c(O)c2)cc1OC	-6	i	8	nt	57*
O=C(CSc1nnc(-c2ccco2)c(-c2ccco2)n1)Nc1ccccc1	16	+	9	1	96*
O=C(NNC(=O)c1cc2ccccc2cc1O)c1cccs1	-6	i	17	nt	-9
COc1ccc(Nc2nc(N)nc(CSc3nccn3C)n2)cc1	15	i	-2	-10	90*
O=C1C2C3C=CC(CC3)C2C(=O)N1c1nccs1 (stereo not given)	13	+	1	-9	105*
CO[C@@H]1[C@H](O)CC[C@]2(O)CN(c3ccc(F)cc3)[C@](C)([C@H](O)CC=C(C)C)[C@@H]12	nt	nt	2	nt	nt
Oc1ccccc1C=Nc1ccccc1-c1nc2ccccc2[nH]1	-9	+	3	-1	5.7*
COc1ccc(NC(=S)c2ccncc2)cc1	22	i	-7	-13	-6
